According to paper PMC6370590 (European journal of pharmaceutical sciences : official …, 2018):

Experiments:
[1] = molecular target: T1, 14M_zTDP2^cat (humanized zebrafish TDP2 catalytic domain) (Danio rerio, UniProt Q5XJA0, A139S/C239T/C322L/D120S/K240R/K309Q/K314L/L136N/P317T/R321K/S320C/T315G/V316I/V319A/Y318A); experiment: 14M_zTDP2^cat fluorescence-based biochemical assay; conditions: for LE (ligand efficiency): LE = 1.4 x pIC50 / HAC; for LELP (ligand efficiency dependent lipophilicity): LELP = LE / cLogP as printed; for LLE (lipophilic ligand efficiency): LLE = pIC50 - cLogP; for TDP2 inhibition, SAR statement: compared with hit 11a
T1 sequence (Q5XJA0 120-369 D120S/L136N/A139S/C239T/K240R/K309Q/K314L/T315G/V316I/P317T/Y318A/V319A/S320C/R321K/C322L): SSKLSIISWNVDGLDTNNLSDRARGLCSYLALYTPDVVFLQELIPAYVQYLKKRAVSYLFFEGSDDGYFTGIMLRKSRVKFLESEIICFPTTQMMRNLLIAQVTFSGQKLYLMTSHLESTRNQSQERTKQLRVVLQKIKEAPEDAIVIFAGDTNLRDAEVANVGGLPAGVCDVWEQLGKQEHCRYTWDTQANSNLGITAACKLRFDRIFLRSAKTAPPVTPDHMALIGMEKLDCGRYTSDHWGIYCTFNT
How it was run: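 Humanized zebrafish TDP2 catalytic domain (residues 120–369), 6.25 pM final, pre-incubated 10 min with test compound in pH 7.4 Tris buffer (10 mM MgCl₂, 80 mM KCl, 0.05% Tween-20, 1 mM DTT). Reaction started with 1 μM (final) FAM-phosphotyrosyl-GATCT-BHQ-1 substrate at 25 °C. Fluorescence ([…]) read kinetically over 60 min. % inhibition normalised to DMSO and no-enzyme controls. IC₅₀ fitted from 10–12 concentrations.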

SUMO hTDP2^cat = molecular target: T2, SUMO hTDP2^cat (Homo sapiens, UniProt O95551); experiment: SUMO hTDP2^cat fluorescence-based biochemical assay
T2 sequence (O95551 110-362): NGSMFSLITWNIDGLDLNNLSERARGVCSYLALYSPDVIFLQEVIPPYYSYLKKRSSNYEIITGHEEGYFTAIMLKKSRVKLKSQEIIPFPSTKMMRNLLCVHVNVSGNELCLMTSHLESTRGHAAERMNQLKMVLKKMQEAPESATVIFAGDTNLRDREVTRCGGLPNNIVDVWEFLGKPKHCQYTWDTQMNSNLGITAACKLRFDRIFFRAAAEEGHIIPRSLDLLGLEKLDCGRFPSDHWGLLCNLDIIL

## COc1ccc2nc(NC(=N)N)nc(C)c2c1 [Compound 11a, 1-(6-Methoxy-4-methylquinazolin-2-yl) guanidine]
[1]
  LE (ligand efficiency): 0.32
  LELP (ligand efficiency dependent lipophilicity): 4.9
  LLE (lipophilic ligand efficiency): 2.3
SUMO hTDP2^cat
  IC50: 113 ± 10 µM

## CCOc1ccc2nc(NC(=N)N)nc(C)c2c1 [Compound 11b, 1-(6-Ethoxy-4-methylquinazolin-2-yl) guanidine]
[1]
  TDP2 inhibition, SAR statement: did not interfere significantly with the activity

## Cc1nc(NC(=N)N)nc2ccc(Cl)cc12.Cl [Compound 11c, 1-(6-Chloro-4-methylquinazolin-2-yl) guanidine hydrochloride]
[1]; up to 200 µM, vs. 11a
  inhibitory activity: abrogated completely the inhibitory activity

## COc1ccc2nc(Nc3nc(C)c(C)c(=O)[nH]3)nc(C)c2c1 [Compound 12a, 2-((6-Methoxy-4-methylquinazolin-2-yl)amino)-5,6-dimethylpyrimidin-4(3H)-one]
SUMO hTDP2^cat; ratio of IC50 values
  fold increase in potency over the original HTS hit 11a: 6.4 fold

## COc1ccc2nc(NC(=N)N)[nH]c(=O)c2c1 [Compound 15, 1-(6-Methoxy-4-oxo-3,4-dihydroquinazolin-2-yl)guanidine]
[1]
  TDP2 inhibition, SAR statement: no inhibition was observed

## Cc1ccc(-c2nn3c(-c4ccco4)nnc3s2)cc1C [Compound 19a, 6-(3,4-Dimethylphenyl)-3-(furan-2-yl)-[1,2,4]triazolo[3,4-b][1,3,4] thiadiazole]
[1]
  LE (ligand efficiency): 0.30
  LELP (ligand efficiency dependent lipophilicity): 14
  LLE (lipophilic ligand efficiency): 0.29

## COc1ccccc1-c1nn2c(-c3ccco3)nnc2s1 [Compound 19b, 3-(Furan-2-yl)-6-(2-methoxyphenyl)-[1,2,4]triazolo[3,4-b][1,3,4]thiadiazole]
[1]; concentrations up to 100 µM
  TDP2 inhibition: did not exhibit significant TDP2 inhibition
